In article PMC9065027 (RSC Advances, 2019):

How the values were obtained:
LdNH = assay: NMR Saturation Transfer Difference; assay type: binding, Leishmania donovani; conditions: 100 μM LdNH, 2 mM compound, 2 s saturation time
Procedure, shortened: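 STD spectra acquired in alternating scans, on-resonance at −1 ppm and off-resonance at 20 ppm. DPFGSE water suppression, 2 s saturation time, 1024 scans.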

[1] = test system: amastigote parasite Leishmania amazonensis; conditions: cited from earlier work
HSV-1 = conditions: cited from earlier work
HSV-2 = conditions: cited from earlier work

Structure (SMILES)	STD signals in presence of LdNH (LdNH)	leishmanicidal activity IC50 [1] [µg/mL]	IC50 ([1]; read-out: leishmanicidal activity IC50, value in brackets) [µM]	anti-viral activity EC50 (HSV-1) [µg/mL]	anti-viral activity EC50 (HSV-2) [µg/mL]
C[C@@H]1O[C@@H](Oc2c(-c3ccc(O)cc3)oc3cc(O)cc(O)c3c2=O)[C@H](O)[C@H](O)[C@H]1O [compound 1, kaempferol 3-O-α-L-rhamnopyranoside]	only weak resonances	70	162	–	–
C[C@@H]1O[C@@H](Oc2c(-c3ccc(O)cc3)oc3cc(O)cc(O)c3c2=O)[C@H](O[C@@H]2OC[C@@H](O)[C@H](O)[C@H]2O)[C@H](O)[C@H]1O [compound 2, kaempferol 3-O-β-D-xylopyranosyl-(1→2)-α-L-rhamnopyranoside]	much more intense	–	–	7.4	9.0
